Results on one molecule are retold here after ChEMBL document CHEMBL5247577, “Improved Selective Class I HDAC and Novel Selective HDAC3 Inhibitors: Beyond Hydroxamic Acids and Benzamides” (ACS Med Chem Lett, 2019).

In general, bioavailability refers to dose-corrected exposure relative to a reference, in per cent. Read a high bioavailability as much systemic uptake. For orientation: IC50 means the concentration that gives 50% inhibition. A word on the AUC: it is the area under the concentration-time curve, a measure of exposure. Higher therefore signals high exposure. Broadly, the half-life is how long it takes for the measured level to halve. A higher half-life goes with slow loss.

Activity calls are given as the source filed them. No cut-off for these calls is given here. Some results are limits rather than exact numbers.

Data set [1] is described as follows: Permeability of the compound in porcine brain endothelial cells by BBB assay. Format: ADME, cell-based, Sus scrofa, Endothelial cell. Particulars: pig; read-out: permeability.
A short description of data set [2]: Oral bioavailability in Wistar rat at 10 mg/kg by LC/MS/MS analysis. Format: ADME, organism-based. Particulars: in vivo. In outline:
(§1)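 Compound dosed as the tartrate salt. Oral doses were 20 mg/kg in mouse, 10 mg/kg in rat and 5 mg/kg in minipig.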

The nature of data set [3]: Oral bioavailability in Gottigen pig by LC/MS/MS analysis. Format: ADME, organism-based, Sus scrofa. Particulars: in vivo. In outline: as §1
For a further data set, the target named is Cytochrome P450 3A4 (Homo sapiens, UniProt P08684). Put plainly: Inhibition of CYP3A4 (unknown origin). Format: ADME.
Data set [4] is described as follows: Oral bioavailability in NMRI mouse at 20 mg/kg by LC/MS/MS analysis. Format: ADME, organism-based. The settings on record: in vivo. In outline: as §1
The target in data set [5] is Histone deacetylase 4 (Homo sapiens) (UniProt P56524). Put plainly: Inhibition of human HDAC4 at 5 uM.
Data set [6] can be described thus: Volume of distribution at steady state in Wistar rat at 10 mg/kg, po or 2 mg/kg,iv by LC/MS/MS analysis. Format: ADME, organism-based. The settings on record: in vivo. In a few lines:
as §1

For data set [7], the target named is T1, Voltage-gated inwardly rectifying potassium channel KCNH2 (Homo sapiens, UniProt Q12809). Put plainly: Inhibition of hERG by patch clamp assay. Format: toxicity. A general note: The hERG channel carries a current that helps repolarise heart muscle cells.
In data set [8] the target is T2, Histone deacetylase 7 (Homo sapiens) (UniProt Q8WUI4).
T2 sequence (whole entry): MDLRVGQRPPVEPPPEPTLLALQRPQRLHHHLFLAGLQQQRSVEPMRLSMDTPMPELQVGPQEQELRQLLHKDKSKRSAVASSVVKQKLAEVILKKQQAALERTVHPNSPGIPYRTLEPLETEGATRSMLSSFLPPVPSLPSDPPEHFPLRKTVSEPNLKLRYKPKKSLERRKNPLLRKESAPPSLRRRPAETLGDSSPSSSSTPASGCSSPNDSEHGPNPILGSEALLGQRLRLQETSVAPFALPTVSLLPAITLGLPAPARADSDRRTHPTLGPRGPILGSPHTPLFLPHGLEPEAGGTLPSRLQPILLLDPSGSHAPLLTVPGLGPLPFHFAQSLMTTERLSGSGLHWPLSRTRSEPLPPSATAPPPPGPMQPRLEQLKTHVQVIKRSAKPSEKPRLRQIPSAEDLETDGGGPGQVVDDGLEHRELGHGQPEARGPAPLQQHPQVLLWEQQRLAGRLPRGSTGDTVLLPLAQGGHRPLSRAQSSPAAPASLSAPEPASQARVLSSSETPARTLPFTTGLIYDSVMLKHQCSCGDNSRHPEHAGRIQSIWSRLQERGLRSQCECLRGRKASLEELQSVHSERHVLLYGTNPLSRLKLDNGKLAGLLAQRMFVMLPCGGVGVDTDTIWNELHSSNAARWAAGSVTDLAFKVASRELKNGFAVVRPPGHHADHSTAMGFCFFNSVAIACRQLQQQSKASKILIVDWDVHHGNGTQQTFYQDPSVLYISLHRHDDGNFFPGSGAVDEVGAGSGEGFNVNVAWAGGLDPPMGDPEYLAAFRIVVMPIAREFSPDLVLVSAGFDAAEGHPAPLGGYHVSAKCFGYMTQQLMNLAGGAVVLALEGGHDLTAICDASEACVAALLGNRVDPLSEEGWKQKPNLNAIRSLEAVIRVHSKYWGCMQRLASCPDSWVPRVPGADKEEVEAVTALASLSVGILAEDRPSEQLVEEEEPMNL
Put plainly: Inhibition of human HDAC7 at 5 uM.

Data set [9] in a line: AUC in NMRI mouse plasma at 5 to 20 mg/kg, po by LC/MS/MS analysis. Format: ADME, organism-based. Particulars: in vivo, dose 5-20 mg/kg. More on the design: route po. In a few lines: (§2)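 Compound given orally as its tartrate salt at 20 mg/kg in mouse, 10 mg/kg in rat and 5 mg/kg in minipig.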
The next data set has as its target T3, Cytochrome P450 1A2 (Homo sapiens, UniProt P05177).
T3 sequence (P05177 whole entry): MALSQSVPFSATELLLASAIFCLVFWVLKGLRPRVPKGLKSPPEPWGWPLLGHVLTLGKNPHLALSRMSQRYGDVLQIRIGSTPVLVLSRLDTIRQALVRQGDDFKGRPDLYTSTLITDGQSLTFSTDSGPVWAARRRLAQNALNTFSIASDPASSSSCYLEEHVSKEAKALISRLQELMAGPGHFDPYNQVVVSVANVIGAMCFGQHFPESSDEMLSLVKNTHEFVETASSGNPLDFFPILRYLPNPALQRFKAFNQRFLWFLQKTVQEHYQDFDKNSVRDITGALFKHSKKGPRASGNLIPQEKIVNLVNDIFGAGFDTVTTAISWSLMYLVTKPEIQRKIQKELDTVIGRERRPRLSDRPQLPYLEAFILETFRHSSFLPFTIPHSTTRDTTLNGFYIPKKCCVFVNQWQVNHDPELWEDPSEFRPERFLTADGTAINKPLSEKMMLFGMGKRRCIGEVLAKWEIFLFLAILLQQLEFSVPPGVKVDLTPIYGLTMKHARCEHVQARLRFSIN
Put plainly: Inhibition of CYP1A2 (unknown origin). Format: ADME.

Data set [10] can be described thus: Volume of distribution at steady state in Gottigen pig by LC/MS/MS analysis. Format: ADME, Sus scrofa. The settings on record: in vivo, read-out: Vdss. In outline:
as §1

Data set [11] can be described thus: Volume of distribution at steady state in NMRI mouse at 20 mg/kg, po or 2 mg/kg, iv by LC/MS/MS analysis. Format: ADME, organism-based. Particulars: in vivo. In a few lines: as §1
For a further data set, the target named is Cytochrome P450 2D6 (Homo sapiens, UniProt P10635). Put plainly: Inhibition of CYP2D6 (unknown origin). Format: ADME.
The target in the next data set is Histone deacetylase 3 (Homo sapiens, UniProt O15379). Put plainly: Inhibition of human HDAC3 expressed in baculovirus infected insect cells using FLUOR DE LYS-SIRT1 as fluorogenic substrate preincubated for 10 mins followed by substrate addition and measured after 1 hr by spectrophotometer based analysis.
The target in the next data set is Histone deacetylase 1 (Homo sapiens, UniProt Q13547). Put plainly: Inhibition of human recombinant his tagged HDAC1 expressed in baculovirus expression system using FLUOR DE LYS-SIRT1 as fluorogenic substrate preincubated for 10 mins followed by substrate addition and measured after 1 hr by spectrophotometer based analysis.
Data set [12] is described as follows: Half life in NMRI mouse plasma at 20 mg/kg, po or 2 mg/kg, iv by LC/MS/MS analysis. Format: ADME, organism-based. In outline:
as §1

Data set [13] can be described thus: AUC in Gottigen pig plasma 5 to 20 mg/kg, po by LC/MS/MS analysis. Also noted: route po. Format: ADME, organism-based, Sus scrofa. The settings on record: dose 5-20 mg/kg. In a few lines: as §2
Data set [14] is described as follows: Genotoxicity in Salmonella typhimurium by Ames test. Particulars: salmonella enterica subsp. enterica serovar typhimurium. Format: toxicity. In outline:
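Bacterial reverse mutation assay in two strains, Salmonella typhimurium and Escherichia coli, scoring reverse mutations.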
(The Ames test uses bacterial strains that need an amino acid and regain growth without it when mutated back.)

A short description of data set [15]: AUC in Wistar rat plasma at 5 to 20 mg/kg, po by LC/MS/MS analysis. Format: ADME, organism-based. Also noted: route po. The settings on record: dose 5-20 mg/kg. In a few lines:
as §2

A short description of data set [16]: Half life in Gottigen pig plasma by LC/MS/MS analysis. Format: ADME, Sus scrofa. In outline: as §1
The target of a further data set is Histone deacetylase 2 (Homo sapiens, UniProt Q92769). Put plainly: Inhibition of human HDAC2.
Data set [17] has as its target T1, Voltage-gated inwardly rectifying potassium channel KCNH2. Put plainly: Inhibition of hERG potassium channel incubated for 4 hrs by fluorescence polarization assay. Format: toxicity.
Data set [18] is described as follows: Half life in Wistar rat plasma at 10 mg/kg, po or 2 mg/kg,iv by LC/MS/MS analysis. Format: ADME, organism-based. In a few lines: as §1

T1 sequence (Q12809 whole entry): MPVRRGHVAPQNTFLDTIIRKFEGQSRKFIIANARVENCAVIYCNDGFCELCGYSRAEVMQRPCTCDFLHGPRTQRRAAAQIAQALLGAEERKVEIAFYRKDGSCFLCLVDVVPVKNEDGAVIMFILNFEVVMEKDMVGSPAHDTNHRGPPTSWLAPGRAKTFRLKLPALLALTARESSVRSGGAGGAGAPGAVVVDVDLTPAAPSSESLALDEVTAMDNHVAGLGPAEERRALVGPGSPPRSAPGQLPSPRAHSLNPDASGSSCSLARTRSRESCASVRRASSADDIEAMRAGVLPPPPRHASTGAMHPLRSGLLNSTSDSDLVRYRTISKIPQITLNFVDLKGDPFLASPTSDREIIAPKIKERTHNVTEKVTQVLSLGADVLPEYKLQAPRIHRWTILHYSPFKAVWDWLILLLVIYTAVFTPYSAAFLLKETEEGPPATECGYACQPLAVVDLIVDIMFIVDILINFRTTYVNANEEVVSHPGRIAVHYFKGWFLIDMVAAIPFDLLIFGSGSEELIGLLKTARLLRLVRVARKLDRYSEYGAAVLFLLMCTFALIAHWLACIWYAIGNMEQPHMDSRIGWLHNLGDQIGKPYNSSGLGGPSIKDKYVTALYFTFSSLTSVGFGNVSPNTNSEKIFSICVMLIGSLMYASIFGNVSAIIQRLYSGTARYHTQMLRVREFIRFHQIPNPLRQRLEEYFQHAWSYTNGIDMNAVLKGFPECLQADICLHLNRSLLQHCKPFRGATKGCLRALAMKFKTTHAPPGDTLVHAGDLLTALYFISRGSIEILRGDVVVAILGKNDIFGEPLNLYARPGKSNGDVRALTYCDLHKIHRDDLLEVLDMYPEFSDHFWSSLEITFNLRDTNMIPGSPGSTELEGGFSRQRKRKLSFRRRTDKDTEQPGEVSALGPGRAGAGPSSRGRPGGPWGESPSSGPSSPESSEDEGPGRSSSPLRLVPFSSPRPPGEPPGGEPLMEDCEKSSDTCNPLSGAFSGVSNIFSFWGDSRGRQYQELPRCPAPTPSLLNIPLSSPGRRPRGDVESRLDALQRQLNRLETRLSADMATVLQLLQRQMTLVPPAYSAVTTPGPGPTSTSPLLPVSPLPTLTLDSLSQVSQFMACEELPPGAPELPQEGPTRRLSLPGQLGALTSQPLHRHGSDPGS
Chain of Histone deacetylase 3 (O15379 whole entry): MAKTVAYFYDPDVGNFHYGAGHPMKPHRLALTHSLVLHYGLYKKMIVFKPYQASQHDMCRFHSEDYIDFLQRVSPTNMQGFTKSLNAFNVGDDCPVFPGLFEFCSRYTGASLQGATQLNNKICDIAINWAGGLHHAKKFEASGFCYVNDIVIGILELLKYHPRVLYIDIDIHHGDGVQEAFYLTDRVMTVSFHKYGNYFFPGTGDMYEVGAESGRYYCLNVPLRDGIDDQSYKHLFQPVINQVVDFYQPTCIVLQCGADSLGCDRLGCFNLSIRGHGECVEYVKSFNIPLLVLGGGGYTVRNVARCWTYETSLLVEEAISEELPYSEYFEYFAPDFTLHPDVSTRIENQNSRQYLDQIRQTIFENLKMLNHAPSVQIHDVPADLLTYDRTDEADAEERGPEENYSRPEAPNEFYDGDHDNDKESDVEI
Chain of Cytochrome P450 2D6 (P10635 whole entry): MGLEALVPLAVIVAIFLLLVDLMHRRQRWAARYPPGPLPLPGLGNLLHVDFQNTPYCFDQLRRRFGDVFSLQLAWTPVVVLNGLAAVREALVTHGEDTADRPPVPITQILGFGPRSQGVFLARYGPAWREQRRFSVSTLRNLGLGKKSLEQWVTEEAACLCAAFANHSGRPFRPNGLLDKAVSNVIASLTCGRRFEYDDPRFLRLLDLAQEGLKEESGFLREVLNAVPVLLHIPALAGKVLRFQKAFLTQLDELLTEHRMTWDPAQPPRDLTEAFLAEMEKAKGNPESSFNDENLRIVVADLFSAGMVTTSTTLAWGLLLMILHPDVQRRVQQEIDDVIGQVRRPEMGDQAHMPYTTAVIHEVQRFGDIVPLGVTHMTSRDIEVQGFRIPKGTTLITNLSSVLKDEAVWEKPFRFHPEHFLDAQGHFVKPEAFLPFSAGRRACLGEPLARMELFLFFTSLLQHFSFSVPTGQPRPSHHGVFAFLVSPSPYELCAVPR
Chain of Histone deacetylase 2 (Q92769 whole entry): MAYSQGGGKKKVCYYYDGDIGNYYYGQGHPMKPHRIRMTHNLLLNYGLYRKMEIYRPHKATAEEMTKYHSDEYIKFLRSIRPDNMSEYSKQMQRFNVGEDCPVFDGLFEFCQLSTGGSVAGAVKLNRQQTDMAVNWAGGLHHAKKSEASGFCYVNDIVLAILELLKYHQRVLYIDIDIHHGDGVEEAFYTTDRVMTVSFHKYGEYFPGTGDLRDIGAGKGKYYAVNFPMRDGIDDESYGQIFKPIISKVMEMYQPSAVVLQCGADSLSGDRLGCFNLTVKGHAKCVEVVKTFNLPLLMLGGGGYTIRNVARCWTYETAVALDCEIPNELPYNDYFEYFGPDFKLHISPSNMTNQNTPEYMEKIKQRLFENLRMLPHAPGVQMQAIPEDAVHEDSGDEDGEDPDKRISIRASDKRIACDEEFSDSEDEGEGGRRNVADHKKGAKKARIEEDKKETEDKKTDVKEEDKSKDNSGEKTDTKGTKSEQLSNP
Chain of Histone deacetylase 4 (Homo sapiens) (P56524 whole entry): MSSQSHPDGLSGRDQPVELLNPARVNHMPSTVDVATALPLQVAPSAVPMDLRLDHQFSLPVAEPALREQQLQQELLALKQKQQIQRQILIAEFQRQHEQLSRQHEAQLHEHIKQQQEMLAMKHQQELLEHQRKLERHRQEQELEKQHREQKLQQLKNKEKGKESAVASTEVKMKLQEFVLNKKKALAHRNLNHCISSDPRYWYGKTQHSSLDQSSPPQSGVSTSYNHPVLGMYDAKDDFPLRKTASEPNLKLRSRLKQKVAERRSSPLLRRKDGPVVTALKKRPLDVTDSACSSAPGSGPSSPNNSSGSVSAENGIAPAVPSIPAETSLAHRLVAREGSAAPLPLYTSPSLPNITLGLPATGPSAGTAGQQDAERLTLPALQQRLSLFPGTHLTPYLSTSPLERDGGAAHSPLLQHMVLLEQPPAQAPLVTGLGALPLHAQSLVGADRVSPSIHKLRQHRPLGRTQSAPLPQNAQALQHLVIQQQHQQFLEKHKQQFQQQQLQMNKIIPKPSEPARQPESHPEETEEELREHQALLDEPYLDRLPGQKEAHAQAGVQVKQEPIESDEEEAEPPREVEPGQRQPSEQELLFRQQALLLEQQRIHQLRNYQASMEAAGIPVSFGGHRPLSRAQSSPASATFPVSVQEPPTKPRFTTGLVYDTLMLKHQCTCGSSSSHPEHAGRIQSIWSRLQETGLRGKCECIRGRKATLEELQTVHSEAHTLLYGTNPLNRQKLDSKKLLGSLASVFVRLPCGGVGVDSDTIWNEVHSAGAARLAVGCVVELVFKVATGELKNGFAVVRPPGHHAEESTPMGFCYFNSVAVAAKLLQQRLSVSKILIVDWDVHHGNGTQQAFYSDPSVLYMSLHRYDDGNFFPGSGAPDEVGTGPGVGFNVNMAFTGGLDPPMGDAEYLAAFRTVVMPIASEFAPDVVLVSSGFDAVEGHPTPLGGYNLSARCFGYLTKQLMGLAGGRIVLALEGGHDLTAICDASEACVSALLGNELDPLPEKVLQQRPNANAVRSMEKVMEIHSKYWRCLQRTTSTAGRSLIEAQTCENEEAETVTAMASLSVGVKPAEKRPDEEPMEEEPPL
Chain of Cytochrome P450 3A4 (P08684 whole entry): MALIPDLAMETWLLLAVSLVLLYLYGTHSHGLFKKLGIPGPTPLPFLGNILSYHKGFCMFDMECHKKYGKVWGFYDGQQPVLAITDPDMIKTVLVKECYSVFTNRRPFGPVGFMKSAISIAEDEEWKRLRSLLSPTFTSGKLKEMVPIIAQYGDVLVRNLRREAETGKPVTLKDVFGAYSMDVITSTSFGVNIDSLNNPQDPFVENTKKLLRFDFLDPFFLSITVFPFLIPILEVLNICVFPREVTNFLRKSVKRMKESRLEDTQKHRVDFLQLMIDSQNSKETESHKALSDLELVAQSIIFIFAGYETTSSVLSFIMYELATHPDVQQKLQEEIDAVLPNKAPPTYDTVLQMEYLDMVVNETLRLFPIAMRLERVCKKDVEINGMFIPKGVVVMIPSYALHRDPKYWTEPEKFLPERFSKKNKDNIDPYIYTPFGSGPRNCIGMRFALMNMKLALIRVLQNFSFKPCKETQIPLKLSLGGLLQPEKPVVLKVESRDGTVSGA
Chain of Histone deacetylase 1 (Q13547 whole entry): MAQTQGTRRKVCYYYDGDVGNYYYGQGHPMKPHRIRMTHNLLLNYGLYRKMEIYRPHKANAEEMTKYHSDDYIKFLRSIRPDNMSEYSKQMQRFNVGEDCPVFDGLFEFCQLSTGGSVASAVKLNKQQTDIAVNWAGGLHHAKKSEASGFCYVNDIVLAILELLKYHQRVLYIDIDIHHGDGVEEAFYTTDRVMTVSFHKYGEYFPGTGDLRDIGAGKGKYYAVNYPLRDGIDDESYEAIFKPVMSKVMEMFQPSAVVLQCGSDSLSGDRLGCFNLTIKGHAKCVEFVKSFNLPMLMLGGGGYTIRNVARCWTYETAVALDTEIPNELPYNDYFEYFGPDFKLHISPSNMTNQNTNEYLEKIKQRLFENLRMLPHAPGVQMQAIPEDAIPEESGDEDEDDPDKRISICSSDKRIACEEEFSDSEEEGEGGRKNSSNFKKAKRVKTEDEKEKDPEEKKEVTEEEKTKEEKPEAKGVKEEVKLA

As for `CCC(=O)CCCCC[C@H](NC(=O)C1CN(C)C1)c1ncc(-c2cc3ccccc3nc2OC)o1`, in data set [1], the Papp amounted to 105 nm/s. For the same molecule, the bioavailability in data set [2] is 100%; in [3], 30%. The 50% inhibitory concentration (IC50) was above 20 µM on Cytochrome P450 3A4; 10 µM in [7]; above 20 µM against Cytochrome P450 1A2; above 20 µM on Cytochrome P450 2D6; 0.0011 µM against Histone deacetylase 3; 0.0017 µM at Histone deacetylase 1. Further, the IC50 on Histone deacetylase 2 worked out at 0.0028 µM; in data set [17], 3.6 µM. In [4], this molecule showed an F of 62%. Besides, the inhibition entry in [5] and in data set [8] was “inactive” throughout. For the same molecule, the Vdss came out at 5.3 L/kg in data set [6] and 3.2 L/kg in data set [11]. In addition, the AUC in data set [9] turned out to be 9.3 µM·h; in data set [13] it was 2.6 µM·h; in data set [15], 21.5 µM·h. The Vd in data set [10] was 0.64 L/kg. Also, the half-life is 3.3 h in [12], 3.7 h in [16] and 3.3 h in data set [18]. Further, the Activity result in data set [14] is given as “Non-Toxic”.
